{
  "source": "ChEMBL document CHEMBL1121883",
  "about": "“1-(Naphthylalkyl)-1H-imidazole derivatives, a new class of anticonvulsant agents” (J Med Chem, 1981)",
  "assay_type_in_all_cases": "functional",
  "key": {"Mus musculus [1]": {"test_system": "Mus musculus", "experiment": "Compound was evaluated for anticonvulsant activity by maximal electroshock assay(MES) in mice after ip administration; 13-19", "method_in_brief": "(§1)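 Male Hilltop ICR-derived mice (19-30 g), groups of 8-10, dosed ip with compound or aqueous vehicle. After 15 min pretreatment, a transcorneal 60-Hz, 50 mA shock was given for 0.2 s. Just before the shock, each mouse was tested on a horizontal wire (10 s). Quantal data were analysed by Litchfield-Wilcoxon to give ED50 with 95% confidence limits.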"}, "Mus musculus [2]": {"test_system": "Mus musculus", "experiment": "Dose of compound causing a neurological deficit in 50% of mice after ip administration; 25-30", "method_in_brief": "(§2)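 Traction test in male Hilltop ICR-derived mice (19-30 g, groups of 8-10) just before electroshock, 15 min after ip or 30 min after oral dosing. Mice placed on a 16-gauge, 65-cm copper wire 40 cm above the table; deficit scored as failure to stay on for 10 s. ND50 with 95% limits by Litchfield-Wilcoxon.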"}, "Mus musculus [3]": {"test_system": "Mus musculus", "experiment": "Protective index is defined as ND50 (i.p.) divided by MES ED50(i.p.)", "method_in_brief": "(§3)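 Ratio of ND50 from the wire traction test to MES ED50, both measured by the same route (ip or oral) in the same animals. Quantal dose-response data for each were evaluated by Litchfield-Wilcoxon.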"}, "Mus musculus [4]": {"test_system": "Mus musculus", "experiment": "Compound was evaluated for anticonvulsant activity by maximal electroshock assay(MES) in mice after ip administration; 8-16", "method_in_brief": "as §1"}, "Mus musculus [5]": {"test_system": "Mus musculus", "experiment": "Dose of compound causing a neurological deficit in 50% of mice after ip administration; 19-38", "method_in_brief": "as §2"}, "Mus musculus [6]": {"test_system": "Mus musculus", "experiment": "Protective index defined as ND50 (p.o.) divided by MES ED50(op)", "method_in_brief": "as §3"}, "Mus musculus [7]": {"test_system": "Mus musculus", "experiment": "Dose causing a neurological deficit in 50% of mice following p.o. administration.", "method_in_brief": "as §2"}, "Mus musculus [8]": {"test_system": "Mus musculus", "experiment": "Dose of compound causing a neurological deficit in 50% of mice after ip administration; 61-69", "method_in_brief": "as §2"}, "Rattus norvegicus [9]": {"test_system": "Rattus norvegicus", "experiment": "Dose of compound causing a neurological deficit in 50% of rat after ip administration; 35-83", "method_in_brief": "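Rats (Simonsen Sprague-Dawley-derived, 80-110 g, groups of 8-10) placed on a suspended 16-gauge, 65-cm copper wire just before electroshock. Deficit scored as inability to remain for 8 s. Pretreatment was 15 min ip or 30 min oral. Quantal data analysed by Litchfield-Wilcoxon to give ND50 with 95% limits.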"}, "Rattus norvegicus [10]": {"test_system": "Rattus norvegicus", "experiment": "Compound was evaluated for anticonvulsant activity by maximal electroshock assay(MES) in rat after ip administration; 1.2-6.2"}, "Mus musculus [11]": {"test_system": "Mus musculus", "experiment": "Compound was evaluated for anticonvulsant activity by maximal electroshock assay(MES) in mice after ip administration; 12-15", "method_in_brief": "as §1"}, "Mus musculus [12]": {"test_system": "Mus musculus", "experiment": "Compound was evaluated for anticonvulsant activity by maximal electroshock assay(MES) in mice after po administration; 29-53", "method_in_brief": "(§4)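 Male Hilltop ICR-derived mice (19-30 g), groups of 8-10, given compound or aqueous vehicle orally. The transcorneal 60-Hz shock (50 mA, 0.2 s) followed a 30 min pretreatment and a wire-hang neurological check (10 s). ED50 and 95% confidence limits were obtained from quantal data by the Litchfield-Wilcoxon method.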"}, "Mus musculus [13]": {"test_system": "Mus musculus", "experiment": "Dose of compound causing a neurological deficit in 50% of mice after ip administration; 16-49", "method_in_brief": "as §2"}, "Mus musculus [14]": {"test_system": "Mus musculus", "experiment": "Compound was evaluated for anticonvulsant activity by maximal electroshock assay(MES) in mice after po administration; 41-77", "method_in_brief": "as §4"}, "Mus musculus [15]": {"test_system": "Mus musculus", "experiment": "Compound was evaluated for anticonvulsant activity by maximal electroshock assay(MES) in mice after ip administration; 8-17", "method_in_brief": "as §1"}, "Mus musculus [16]": {"test_system": "Mus musculus", "experiment": "Dose of compound causing a neurological deficit in 50% of mice after ip administration; 45-89", "method_in_brief": "as §2"}},
  "data": [
    {"smiles": "CCCCOC(Cn1ccnc1)c1cccc2ccccc12", "note": "(stereo unspecified)", "values": [
      {"measurement": "ED50", "setting": "Mus musculus [1]", "result": 16, "unit": "mg/kg"},
      {"measurement": "ND50", "setting": "Mus musculus [2]", "result": 27, "unit": "mg/kg"},
      {"measurement": "PI", "setting": "Mus musculus [3]", "result": 1.7}
    ]},
    {"smiles": "CCOC(Cn1ccnc1)c1ccc2ccccc2c1", "note": "(stereo unspecified)", "values": [
      {"measurement": "ED50", "setting": "Mus musculus [4]", "result": 11, "unit": "mg/kg"},
      {"measurement": "PI", "setting": "Mus musculus [3]", "result": 2.5},
      {"measurement": "ND50", "setting": "Mus musculus [5]", "result": 27, "unit": "mg/kg"}
    ]},
    {"smiles": "Br.CCc1ccc2cccc(C(=O)Cn3ccnc3)c2c1", "values": [
      {"measurement": "PI", "setting": "Mus musculus [6]", "result": ">2.5"},
      {"measurement": "ND50", "setting": "Mus musculus [7]", "result": ">100", "unit": "mg/kg"},
      {"measurement": "ND50", "setting": "Mus musculus [8]", "result": 65, "unit": "mg/kg"},
      {"measurement": "ND50", "setting": "Rattus norvegicus [9]", "result": 53, "unit": "mg/kg"},
      {"measurement": "ED50", "setting": "Rattus norvegicus [10]", "result": 3.1, "unit": "mg/kg"},
      {"measurement": "ED50", "setting": "Mus musculus [11]", "result": 13, "unit": "mg/kg"},
      {"measurement": "ED50", "setting": "Mus musculus [12]", "result": 40, "unit": "mg/kg"}
    ]},
    {"smiles": "Cl.c1ccc2cc(C3(Cn4ccnc4)OCCCO3)ccc2c1", "values": [
      {"measurement": "PI", "setting": "Mus musculus [6]", "result": ">1.7"},
      {"measurement": "ND50", "setting": "Mus musculus [7]", "result": ">100", "unit": "mg/kg"},
      {"measurement": "PI", "setting": "Mus musculus [3]", "result": 1.8},
      {"measurement": "ND50", "setting": "Mus musculus [13]", "result": 30, "unit": "mg/kg"},
      {"measurement": "ED50", "setting": "Mus musculus [14]", "result": 57, "unit": "mg/kg"}
    ]},
    {"smiles": "Cl.OC(CCn1ccnc1)c1ccc2ccccc2c1", "note": "(stereo unspecified)", "values": [
      {"measurement": "PI", "setting": "Mus musculus [3]", "result": 4.9},
      {"measurement": "ED50", "setting": "Mus musculus [15]", "result": 13, "unit": "mg/kg"},
      {"measurement": "ND50", "setting": "Mus musculus [16]", "result": 64, "unit": "mg/kg"}
    ]}
  ]
}
